Test results as given in ChEMBL document CHEMBL3286193, “Discovery of a series of 2,5-diaminopyrimidine covalent irreversible inhibitors of Bruton's tyrosine kinase with in vivo antitumor activity” (J Med Chem, 2014).
Calls of active or inactive are those of the source. The rule behind the calls is not given here.

Legend:
[1] = biological target: Mitogen-activated protein kinase 14 (Homo sapiens) (UniProt Q16539); test: Inhibition of P38-alpha MAPK (unknown origin) at 0.5 uM by [33P]-ATP filter binding assay
Outline: (§1)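 Kinase panel of 18 enzymes; inhibition tested at 0.5 μM. Values are means of duplicates.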

[2] = biological target: Tyrosine-protein kinase SYK (Homo sapiens) (UniProt P43405); test: Inhibition of SYK (unknown origin) at 0.5 uM by [33P]-ATP filter binding assay; outline: as §1
[3] = biological target: Protein kinase C alpha type (Homo sapiens) (UniProt P17252); test: Inhibition of PKC-alpha (unknown origin) at 0.5 uM by [33P]-ATP filter binding assay; outline: as §1
[4] = biological target: Receptor tyrosine-protein kinase erbB-2 (Homo sapiens, UniProt P04626); test: Inhibition of HER2 (unknown origin) after 1 hr by HTRF assay
Outline: (§2)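 Recombinant kinases tested by HTRF KinEase protocol. Enzyme preincubated with inhibitor for a fixed 10 min. IC50 values are means of duplicates.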

[5] = biological target: Epidermal growth factor receptor (Homo sapiens, UniProt P00533); test: Inhibition of EGFR (unknown origin) after 1 hr by HTRF assay
Outline: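 Commercial recombinant kinase, assayed in the HTRF KinEase format following the kit protocol. Enzyme and inhibitor were preincubated for a fixed 10 min before the reaction.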

[6] = biological target: Tyrosine-protein kinase JAK3 (Homo sapiens, UniProt P52333); test: Inhibition of Jak3 (unknown origin) after 1 hr by HTRF assay; outline: as §2
[7] = biological target: T1, Tyrosine-protein kinase BTK (Homo sapiens, UniProt Q06187); test: Binding affinity to Btk kinase domain (387 to 659) (unknown origin) assessed as compound-protein covalent adduct formation at Cys481 residue at 1:3 protein to compound molar ratio incubated for 3 hrs at 0 degC followed by overnight incubation with trypsin at 37 degC by LC-MS analysis
Outline: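 Covalent Btk kinase-domain adduct digested with trypsin. Resulting peptide fragments analyzed by mass spectrometry to locate the modified residue.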

[8] = biological target: T1, Tyrosine-protein kinase BTK; test: Irreversible inhibition of Btk phosphorylation at Tyr551 in human Ramos cells at 1 uM incubated for 1 hr followed by compound washout with fresh media measured after 2 hrs by Western blot analysis; assay type: cell-based
Outline: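 Ramos cells (5 × 10⁵) seeded overnight, treated with compound 1 h, then washed out with fresh media for 2 h. Cells stimulated with goat anti-human IgM for 3−5 min, lysed by boiling in SDS buffer, and Btk Tyr551 phosphorylation assessed by Western blot.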

[9] = tested on: JVM-3; test: Cytotoxicity against human JVM-3 cells assessed as growth inhibition at 1 to 10 uM after 72 hrs by CellTiter-Glo luminescent cell viability assay; assay type: functional, cell-based
[10] = tested on: MM1R; test: Cytotoxicity against human MM1R cells assessed as growth inhibition at 1 to 10 uM after 72 hrs by CellTiter-Glo luminescent cell viability assay; assay type: functional, cell-based
[11] = tested on: RL; test: Cytotoxicity against human RL cells assessed as growth inhibition at 1 to 10 uM after 72 hrs by CellTiter-Glo luminescent cell viability assay; assay type: functional, cell-based
[12] = tested on: WSU-DLCL2; test: Cytotoxicity against human WSU-DLCL2 cells assessed as growth inhibition at 1 to 10 uM after 72 hrs by CellTiter-Glo luminescent cell viability assay; assay type: functional, cell-based
[13] = Cytotoxicity against human DOHH2 cells assessed as growth inhibition after 72 hrs by CellTiter-Glo luminescent cell viability assay; assay type: functional, DOHH-2; details: Homo sapiens, DOHH-2, 72 h
Outline: (§3)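 Lymphoma cells seeded at 5000 cells/well, incubated 24 h, then exposed to compounds for 72 h. Viability read by CellTiter-Glo luminescence. GI50 from dose−response curves, mean of two or three independent experiments in triplicate.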

[14] = Cytotoxicity against human Pfeiffer cells assessed as growth inhibition after 72 hrs by CellTiter-Glo luminescent cell viability assay; assay type: functional; details: Homo sapiens, Pfeiffer, 72 h; outline: as §3
[15] = tested on: WSU-NHL; test: Cytotoxicity against human WSU-NHL cells assessed as growth inhibition after 72 hrs by CellTiter-Glo luminescent cell viability assay; assay type: functional; outline: as §3
[16] = Stability of the compound in FaSSIF assessed as compound remaining at 1 uM measured at 24 hrs by LC-MS analysis; assay type: ADME; details: read-out: Stability
Outline: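 Compound solutions in FaSSIF shaken at 350 rpm at 37 °C. Samples taken at 2, 6, 10 and 24 h and quantified by LC−MS as % remaining.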

[17] = Half life in ICR mouse at 1 mg/kg, iv by LC-MS analysis; assay type: ADME, organism-based; set-up: dose 1 mg/kg, route intravenous; details: in vivo
Outline: (§4)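 ICR mice (n = 3) given a single intravenous injection at 1 mg/kg. Blood sampled at various time points and analyzed by LC−MS to derive t1/2, CL and Vss.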

[18] = Clearance in ICR mouse at 1 mg/kg, iv by LC-MS analysis; assay type: ADME, organism-based; set-up: dose 1 mg/kg, route intravenous; details: in vivo; outline: as §4
[19] = Volume of distribution at steady state in ICR mouse at 1 mg/kg, iv by LC-MS analysis; assay type: ADME, organism-based; set-up: dose 1 mg/kg, route intravenous; details: in vivo, read-out: Vdss; outline: as §4
[20] = Plasma concentration in CB17 SCID mouse xenografted with human DOHH2 cells at 10 mg/kg, iv qd administered for 14 days measured at 2 hrs post last dose; assay type: ADME, organism-based, DOHH-2; set-up: dose 10 mg/kg, route intravenous
Outline: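 Female CB17/SCID mice were given 5 × 10⁶ DoHH2 cells subcutaneously. When tumours averaged ~167 mm³, mice were randomised into four groups (n = 6/group). Dosing was by tail-vein injection once daily for 14 consecutive days. Plasma compound levels were determined at 2 and 24 h after the final dose.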

[21] = Antitumor activity against human DOHH2 cells xenografted in CB17 SCID mouse assessed as tumor growth inhibition at 10 mg/kg, iv qd administered for 14 days measured over 14 days of compound treatment relative to vehicle-treated control; details: DOHH-2, iv, 336 h, read-out: TGI
[22] = Plasma concentration in CB17 SCID mouse xenografted with human DOHH2 cells at 20 mg/kg, iv qd administered for 14 days measured at 24 hrs post last dose; assay type: ADME, organism-based, DOHH-2; set-up: dose 20 mg/kg, route intravenous
Outline: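 Same DoHH2 xenograft study in female CB17/SCID mice, tail-vein dosing once daily for 14 days. Plasma compound concentrations determined at 2 and 24 h after the last administration.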

[23] = tested on: Mus musculus; test: Toxicity in CB17 SCID mouse xenografted with human DOHH2 cells assessed as body weight fluctuations at 10 mg/kg, iv qd administered for 14 days measured over 14 days of compound treatment; assay type: organism-based, DOHH-2; set-up: dose 10 mg/kg, route intravenous; details: in vivo, 336 h
Outline: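 Female CB17/SCID mice carried subcutaneous DoHH2 xenografts (5 × 10⁶ cells injected), randomised at ~167 mm³ mean tumour volume into four groups (n = 6/group). Compound was given intravenously via the tail vein once daily for 14 consecutive days. Body weights were tracked over time throughout the study.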

[24] = biological target: Tyrosine-protein kinase CSK (Homo sapiens) (UniProt P41240); test: Inhibition of CSK (unknown origin) at 0.5 uM by [33P]-ATP filter binding assay; outline: as §1
[25] = biological target: Cytoplasmic tyrosine-protein kinase BMX (Homo sapiens, UniProt P51813); test: Inhibition of Bmx (unknown origin) after 1 hr by HTRF assay; outline: as §2
[26] = biological target: Tyrosine-protein kinase JAK2 (Homo sapiens) (UniProt O60674); test: Inhibition of JAK2 (unknown origin) at 0.5 uM by [33P]-ATP filter binding assay; outline: as §1
[27] = biological target: Tyrosine-protein kinase ABL1 (Homo sapiens) (UniProt P00519); test: Inhibition of ABL (unknown origin) at 0.5 uM by [33P]-ATP filter binding assay; outline: as §1
Tyrosine-protein kinase ABL1 (Homo sapiens), sequence (P00519 whole entry): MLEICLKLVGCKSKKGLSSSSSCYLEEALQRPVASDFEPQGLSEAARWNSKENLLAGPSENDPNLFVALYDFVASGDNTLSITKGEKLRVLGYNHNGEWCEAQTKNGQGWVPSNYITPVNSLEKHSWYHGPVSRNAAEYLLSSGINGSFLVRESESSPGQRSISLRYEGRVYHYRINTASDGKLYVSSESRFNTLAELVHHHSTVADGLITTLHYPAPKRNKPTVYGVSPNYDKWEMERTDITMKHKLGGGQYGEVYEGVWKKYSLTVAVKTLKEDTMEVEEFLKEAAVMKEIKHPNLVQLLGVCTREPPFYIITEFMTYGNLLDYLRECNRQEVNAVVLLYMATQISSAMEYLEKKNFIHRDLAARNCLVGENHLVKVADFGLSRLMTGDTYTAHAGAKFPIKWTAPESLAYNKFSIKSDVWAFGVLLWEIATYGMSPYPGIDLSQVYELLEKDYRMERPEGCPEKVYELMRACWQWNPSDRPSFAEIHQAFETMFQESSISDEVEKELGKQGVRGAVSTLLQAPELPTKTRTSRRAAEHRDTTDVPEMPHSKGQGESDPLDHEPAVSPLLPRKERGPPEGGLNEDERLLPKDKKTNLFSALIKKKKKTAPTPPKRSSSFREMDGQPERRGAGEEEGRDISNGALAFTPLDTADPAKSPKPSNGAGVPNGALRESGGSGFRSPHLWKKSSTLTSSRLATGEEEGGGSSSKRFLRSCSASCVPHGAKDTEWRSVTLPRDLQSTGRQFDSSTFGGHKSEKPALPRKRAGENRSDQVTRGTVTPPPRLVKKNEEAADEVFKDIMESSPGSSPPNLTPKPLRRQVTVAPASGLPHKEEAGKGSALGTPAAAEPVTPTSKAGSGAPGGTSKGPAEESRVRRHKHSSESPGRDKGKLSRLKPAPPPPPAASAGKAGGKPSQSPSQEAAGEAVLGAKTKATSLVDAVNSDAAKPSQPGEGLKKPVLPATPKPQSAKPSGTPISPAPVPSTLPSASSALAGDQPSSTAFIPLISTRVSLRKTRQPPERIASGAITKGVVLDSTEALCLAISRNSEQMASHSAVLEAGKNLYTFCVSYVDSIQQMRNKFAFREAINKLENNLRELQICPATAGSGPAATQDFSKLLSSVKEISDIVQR

T1 sequence (Q06187 whole entry, the tested form may be a part): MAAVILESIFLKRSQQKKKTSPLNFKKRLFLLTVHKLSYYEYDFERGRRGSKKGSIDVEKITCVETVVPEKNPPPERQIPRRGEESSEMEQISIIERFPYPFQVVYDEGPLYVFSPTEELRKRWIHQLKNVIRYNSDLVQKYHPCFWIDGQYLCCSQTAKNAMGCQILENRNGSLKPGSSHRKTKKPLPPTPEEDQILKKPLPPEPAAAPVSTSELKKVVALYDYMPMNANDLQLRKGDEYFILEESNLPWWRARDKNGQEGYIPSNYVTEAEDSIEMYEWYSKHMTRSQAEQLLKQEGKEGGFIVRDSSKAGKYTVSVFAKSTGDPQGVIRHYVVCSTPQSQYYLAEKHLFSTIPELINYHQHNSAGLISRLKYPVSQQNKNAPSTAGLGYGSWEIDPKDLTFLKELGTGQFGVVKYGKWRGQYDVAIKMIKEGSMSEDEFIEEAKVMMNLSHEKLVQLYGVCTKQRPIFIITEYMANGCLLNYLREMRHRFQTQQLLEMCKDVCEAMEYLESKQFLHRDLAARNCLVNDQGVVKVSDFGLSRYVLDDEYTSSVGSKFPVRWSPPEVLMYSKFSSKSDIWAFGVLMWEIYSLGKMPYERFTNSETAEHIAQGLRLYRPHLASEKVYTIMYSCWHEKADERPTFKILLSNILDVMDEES
Mitogen-activated protein kinase 14 (Homo sapiens), sequence (Q16539 whole entry): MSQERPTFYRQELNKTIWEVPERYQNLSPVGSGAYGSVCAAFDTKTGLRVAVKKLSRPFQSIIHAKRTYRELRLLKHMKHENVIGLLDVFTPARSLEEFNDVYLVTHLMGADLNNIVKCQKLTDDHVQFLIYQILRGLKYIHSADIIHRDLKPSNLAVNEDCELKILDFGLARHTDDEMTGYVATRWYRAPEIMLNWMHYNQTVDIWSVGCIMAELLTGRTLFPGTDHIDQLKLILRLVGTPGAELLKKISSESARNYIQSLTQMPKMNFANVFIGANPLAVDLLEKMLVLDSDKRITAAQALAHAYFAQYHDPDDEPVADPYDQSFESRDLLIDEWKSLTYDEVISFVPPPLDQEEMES
Cytoplasmic tyrosine-protein kinase BMX, sequence (P51813 whole entry): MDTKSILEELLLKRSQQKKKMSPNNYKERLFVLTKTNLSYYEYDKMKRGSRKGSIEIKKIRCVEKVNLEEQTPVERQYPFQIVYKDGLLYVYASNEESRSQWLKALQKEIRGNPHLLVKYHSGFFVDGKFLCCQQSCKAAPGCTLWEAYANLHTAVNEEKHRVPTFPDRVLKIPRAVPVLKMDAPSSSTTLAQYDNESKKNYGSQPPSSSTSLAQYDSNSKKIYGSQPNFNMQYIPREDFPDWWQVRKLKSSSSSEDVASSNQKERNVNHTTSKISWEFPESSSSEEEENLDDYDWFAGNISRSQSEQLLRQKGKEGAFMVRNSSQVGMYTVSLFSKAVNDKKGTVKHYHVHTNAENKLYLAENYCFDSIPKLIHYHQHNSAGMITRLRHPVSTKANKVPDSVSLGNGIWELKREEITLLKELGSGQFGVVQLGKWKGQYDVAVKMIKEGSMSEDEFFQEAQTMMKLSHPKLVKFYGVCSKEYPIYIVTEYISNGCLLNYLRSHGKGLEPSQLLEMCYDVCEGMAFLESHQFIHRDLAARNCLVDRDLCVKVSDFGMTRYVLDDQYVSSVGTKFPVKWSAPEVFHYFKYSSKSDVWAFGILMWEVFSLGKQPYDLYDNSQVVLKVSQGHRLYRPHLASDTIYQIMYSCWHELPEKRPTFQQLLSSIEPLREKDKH
Tyrosine-protein kinase CSK (Homo sapiens), sequence (P41240 2-450 limits assumed): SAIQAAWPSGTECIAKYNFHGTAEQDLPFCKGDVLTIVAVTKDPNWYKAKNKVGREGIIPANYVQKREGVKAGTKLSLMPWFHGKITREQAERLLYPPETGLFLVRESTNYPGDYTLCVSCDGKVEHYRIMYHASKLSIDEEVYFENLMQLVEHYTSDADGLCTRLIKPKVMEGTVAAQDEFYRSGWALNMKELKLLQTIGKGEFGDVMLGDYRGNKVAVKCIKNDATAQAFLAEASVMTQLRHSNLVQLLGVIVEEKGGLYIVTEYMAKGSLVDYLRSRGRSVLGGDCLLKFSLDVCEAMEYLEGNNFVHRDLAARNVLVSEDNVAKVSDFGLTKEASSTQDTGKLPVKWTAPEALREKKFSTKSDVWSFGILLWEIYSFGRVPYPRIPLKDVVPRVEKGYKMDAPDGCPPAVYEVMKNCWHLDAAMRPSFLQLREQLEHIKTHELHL
Tyrosine-protein kinase JAK3, sequence (P52333 whole entry, the tested form may be a part): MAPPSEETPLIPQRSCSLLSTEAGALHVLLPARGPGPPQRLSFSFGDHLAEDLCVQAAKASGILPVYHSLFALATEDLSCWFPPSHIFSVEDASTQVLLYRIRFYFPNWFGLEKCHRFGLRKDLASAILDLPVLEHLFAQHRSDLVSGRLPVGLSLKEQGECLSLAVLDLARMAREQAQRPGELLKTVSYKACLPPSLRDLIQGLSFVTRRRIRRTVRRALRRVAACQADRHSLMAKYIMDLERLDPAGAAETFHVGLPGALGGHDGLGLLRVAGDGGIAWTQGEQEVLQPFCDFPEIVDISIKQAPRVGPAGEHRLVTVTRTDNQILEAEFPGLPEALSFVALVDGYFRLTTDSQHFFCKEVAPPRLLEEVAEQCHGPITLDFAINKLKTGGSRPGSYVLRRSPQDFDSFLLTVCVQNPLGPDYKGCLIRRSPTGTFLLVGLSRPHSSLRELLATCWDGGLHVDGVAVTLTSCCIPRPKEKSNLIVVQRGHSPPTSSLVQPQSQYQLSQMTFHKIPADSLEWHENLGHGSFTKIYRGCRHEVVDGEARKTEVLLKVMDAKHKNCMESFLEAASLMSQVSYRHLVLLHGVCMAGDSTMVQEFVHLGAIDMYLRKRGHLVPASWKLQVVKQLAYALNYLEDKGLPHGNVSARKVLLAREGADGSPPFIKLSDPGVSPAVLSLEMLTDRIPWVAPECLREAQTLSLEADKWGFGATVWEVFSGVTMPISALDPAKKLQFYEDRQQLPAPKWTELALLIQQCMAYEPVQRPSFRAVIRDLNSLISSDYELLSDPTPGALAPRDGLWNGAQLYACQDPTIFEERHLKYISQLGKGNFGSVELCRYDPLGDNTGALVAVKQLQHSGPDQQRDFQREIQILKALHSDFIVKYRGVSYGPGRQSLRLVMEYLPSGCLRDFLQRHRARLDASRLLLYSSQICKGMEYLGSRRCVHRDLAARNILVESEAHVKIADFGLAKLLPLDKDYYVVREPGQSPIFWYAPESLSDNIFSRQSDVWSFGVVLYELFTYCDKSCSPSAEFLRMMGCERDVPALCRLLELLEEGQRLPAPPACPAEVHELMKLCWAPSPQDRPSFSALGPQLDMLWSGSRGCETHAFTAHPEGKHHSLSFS

In the case of `C=CC(=O)Nc1cccc(Nc2ncc(NC(=O)c3cc(NC(=O)c4cccc(C(F)(F)F)c4)ccc3C)cn2)c1`, the inhibition [1] is reported as “Active”, the inhibition [2] is reported as “inactive” and the inhibition [3] is reported as “inactive”. The IC50 [4] was 19 nM, the IC50 [5] was 11 nM and the IC50 [6] was 2680 nM. For the same compound, the Activity [7] was “Active”, the inhibition [8] was “Active” and the “growth inhibition (GI)” value [9] was “Active”. The “growth inhibition (GI)” value [10] was “Active”, the “growth inhibition (GI)” value [11] was “Active” and the “growth inhibition (GI)” value [12] was “Active”. For the same compound, the GI50 [13] was 73 nM, the GI50 [14] was 8 nM and the GI50 [15] was 31 nM. The remaining at 24 h, 1 µM [16] was 94%, the half-life [17] was 2.8 h and the clearance [18] was 6.85 mL/min/kg. It also gave a Vd [19] of 0.2 L/kg, a concentration at 2 h [20] of 378 ng/mL and an inhibition in vivo at 10 mg/kg [21] of 60%. For the same compound, the concentration at 24 h [22] was 13 ng/mL, the Activity [23] was “Non-toxic” and the inhibition [24] was “Active”. The IC50 [25] was 1.9 nM, the inhibition [26] was “Active” and the inhibition [27] was “Active”.
